In ChEMBL document CHEMBL5036319, “Discovery of Novel Benzothiazepinones as Irreversible Covalent Glycogen Synthase Kinase 3β Inhibitors for the Treatment of Acute Promyelocytic Leukemia” (J Med Chem, 2021):
Active and inactive are the calls of the source. The rule behind the calls is not given here.

Experiments:
[1] = Induction in caspase-mediated apoptosis in human NB4-DR1 cells assessed as viable cells at 100 uM incubated for 24 hrs in presence of Z-VAD-FMK by Annexin V-FITC/propidium iodide staining based flow cytometry analysis (reference value: 96.4%); format: functional; settings: read-out: Activity
[2] = Induction in caspase-mediated apoptosis in human NB-4 cells assessed as late apoptotic cells at 25 uM incubated for 24 hrs in presence of Z-VAD-FMK by Annexin V-FITC/propidium iodide staining based flow cytometry analysis (reference value: 1.15%); format: functional
[3] = target: Glycogen synthase kinase-3 beta (Homo sapiens, UniProt P49841); experiment: Binding affinity to recombinant human GSK-3beta assessed as covalent bond formation between compound and enzyme by measuring mass changes by […] analysis
Glycogen synthase kinase-3 beta, sequence (P49841 whole entry, looked up): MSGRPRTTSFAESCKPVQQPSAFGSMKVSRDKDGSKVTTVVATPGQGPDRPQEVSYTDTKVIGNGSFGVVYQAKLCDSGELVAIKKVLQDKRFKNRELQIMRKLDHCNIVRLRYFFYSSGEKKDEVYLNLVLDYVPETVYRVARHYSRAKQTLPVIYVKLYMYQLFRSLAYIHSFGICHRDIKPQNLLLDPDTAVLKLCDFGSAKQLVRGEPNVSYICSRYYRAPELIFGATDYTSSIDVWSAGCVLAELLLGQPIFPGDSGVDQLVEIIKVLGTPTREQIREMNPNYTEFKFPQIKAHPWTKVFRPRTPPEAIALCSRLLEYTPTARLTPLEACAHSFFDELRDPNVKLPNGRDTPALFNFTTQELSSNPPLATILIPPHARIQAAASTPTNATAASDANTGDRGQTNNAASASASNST
Summary of the method: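 Human recombinant GSK-3β (10 μM stock in 50 mM HEPES, 1 mM EDTA, 2 mM EGTA, 15 mM Mg(OAc)2) was incubated with compound in DMSO (1.6 μL of 500 μM into 14.4 μL) at 30 °C with shaking for 30 min. Intact protein was run on C4 LC over a 5–100% acetonitrile/0.1% formic acid gradient into positive-ion Q-TOF MS, and mass shift was read.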

[4] = Induction in caspase-mediated apoptosis in human NB-4 cells assessed as viable cells at 25 uM incubated for 24 hrs in presence of Z-VAD-FMK by Annexin V-FITC/propidium iodide staining based flow cytometry analysis (reference value: 96.8%); format: functional; settings: read-out: Activity
[5] = Induction in caspase-mediated apoptosis in human NB-4 cells assessed as early apoptotic cells at 50 uM incubated for 24 hrs by Annexin V-FITC/propidium iodide staining based flow cytometry analysis (reference value: 2.02%); format: functional
[6] = Induction in caspase-mediated apoptosis in human NB4-DR1 cells assessed as viable cells at 50 uM incubated for 24 hrs by Annexin V-FITC/propidium iodide staining based flow cytometry analysis (reference value: 96.9%); format: functional; settings: read-out: Activity
NB-4 [7] = experiment: Cytotoxicity against human NB-4 cells assessed as reduction in cell viability measured after 24 hrs by CCK-8 assay; format: functional, cell-based; settings: NB-4, 24 h
Summary of the method: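 Cells were grown in RPMI-1640 or high-glucose DMEM with 10% FBS at 37 °C, 5% CO2, and seeded at 3 × 10^4 cells/well. Exposure was 24 h across serial concentrations (0−1000 μM in the screen). […] Three independent experiments, mean ± SEM.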

[8] = Induction in caspase-mediated apoptosis in human NB4-DR1 cells assessed as necrotic cells at 25 uM incubated for 24 hrs by Annexin V-FITC/propidium iodide staining based flow cytometry analysis (reference value: 0.19%); format: functional
[9] = Induction in caspase-mediated apoptosis in human NB-4 cells assessed as late apoptotic cells at 100 uM incubated for 24 hrs by Annexin V-FITC/propidium iodide staining based flow cytometry analysis (reference value: 1.06%); format: functional
[10] = Induction in caspase-mediated apoptosis in human NB4-DR1 cells assessed as late apoptotic cells at 50 uM incubated for 24 hrs in presence of Z-VAD-FMK by Annexin V-FITC/propidium iodide staining based flow cytometry analysis (reference value: 2.54%); format: functional
[11] = Induction in caspase-mediated apoptosis in human NB-4 cells assessed as viable cells at 12.5 uM incubated for 24 hrs in presence of Z-VAD-FMK by Annexin V-FITC/propidium iodide staining based flow cytometry analysis (reference value: 96.8%); format: functional; settings: read-out: Activity
[12] = Induction in caspase-mediated apoptosis in human NB-4 cells assessed as necrotic cells at 12.5 uM incubated for 24 hrs in presence of Z-VAD-FMK by Annexin V-FITC/propidium iodide staining based flow cytometry analysis (reference value: 0.167%); format: functional
[13] = Induction in caspase-mediated apoptosis in human NB4-DR1 cells assessed as viable cells at 12.5 uM incubated for 24 hrs by Annexin V-FITC/propidium iodide staining based flow cytometry analysis (reference value: 96.9%); format: functional; settings: read-out: Activity
NB-4 [14] = experiment: Antitumor activity against human NB-4 cells xenografted in BALB/c nude mouse assessed as reduction in tumor mass at 15 mg/kg/day, ip administered for 2 weeks; format: functional, organism-based
Summary of the method: (§1)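 Female Balb/c nude mice, 4 weeks old, received 2 × 10^6 NB4 cells s.c. in the right flank. Once tumours reached about 0.5 cm diameter, mice were randomised to corn-oil vehicle or drug in corn oil (n = 5). Dosing was 15 mg/kg/d i.p. once daily for 2 weeks. Caliper volume (length × width²)/2 was taken every other day, and tumours were excised and weighed at the end.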

NB-4 [15] = experiment: Antitumor activity against human NB-4 cells xenografted in BALB/c nude mouse assessed as tumor growth inhibition at 15 mg/kg/day, ip administered for 2 weeks relative to control; format: functional; settings: NB-4, ip, 336 h, read-out: TGI; summary of the method: as §1
[16] = Induction in caspase-mediated apoptosis in human NB-4 cells assessed as early apoptotic cells at 50 uM incubated for 24 hrs in presence of Z-VAD-FMK by Annexin V-FITC/propidium iodide staining based flow cytometry analysis (reference value: 1.84%); format: functional
[17] = Induction in caspase-mediated apoptosis in human NB-4 cells assessed as necrotic cells at 100 uM incubated for 24 hrs by Annexin V-FITC/Propidium iodide staining based flow cytometry analysis (reference value: 0.352%); format: functional
[18] = Induction in caspase-mediated apoptosis in human NB-4 cells assessed as early apoptotic cells at 25 uM incubated for 24 hrs by Annexin V-FITC/propidium iodide staining based flow cytometry analysis (reference value: 2.02%); format: functional
[19] = Induction in caspase-mediated apoptosis in human NB4-DR1 cells assessed as necrotic cells at 50 uM incubated for 24 hrs in presence of Z-VAD-FMK by Annexin V-FITC/propidium iodide staining based flow cytometry analysis (reference value: 0.223%); format: functional
[20] = Induction in caspase-mediated apoptosis in human NB4-DR1 cells assessed as late apoptotic cells at 100 uM incubated for 24 hrs by Annexin V-FITC/propidium iodide staining based flow cytometry analysis (reference value: 1.47%); format: functional
[21] = Induction in caspase-mediated apoptosis in human NB-4 cells assessed as viable cells at 100 uM incubated for 24 hrs in presence of Z-VAD-FMK by Annexin V-FITC/propidium iodide staining based flow cytometry analysis (reference value: 96.8%); format: functional; settings: read-out: Activity
[22] = AUClast in ICR mouse at 15 mg/kg, ip administered as single dose measured upto 8 hrs by LC-MS/MS analysis; format: ADME, organism-based; set-up: route intraperitoneal, dose 15 mg/kg, time <=8; settings: in vivo
Summary of the method: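 Male ICR mice (30 g) given a single i.p. bolus of 15 mg/kg in corn oil. Blood taken by orbital collection into K3EDTA tubes at 0.08, 0.17, 0.5, 1, 2, 4 and 8 h, three animals per time point, giving a composite profile. Plasma proteins were precipitated with acetonitrile and analysed by LC-MS/MS. Parameters were derived by non-compartmental analysis.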

[23] = Induction in caspase-mediated apoptosis in human NB4-DR1 cells assessed as early apoptotic cells at 12.5 uM incubated for 24 hrs by Annexin V-FITC/propidium iodide staining based flow cytometry analysis (reference value: 1.43%); format: functional
[24] = Induction in caspase-mediated apoptosis in human NB4-DR1 cells assessed as viable cells at 25 uM incubated for 24 hrs in presence of Z-VAD-FMK by Annexin V-FITC/propidium iodide staining based flow cytometry analysis (reference value: 96.4%); format: functional; settings: read-out: Activity

Activity [3]: Active | AUC(0-t) at 8 h [22]: 3500 ng·h/mL
SMILES: C=CC(=O)N1C(=O)CC(c2ccc(F)cc2)Sc2ccccc21 (centres undefined)
viability at 100 µM [1]: 82.2% | Activity [2]: 11.2% | viability at 25 µM [4]: 80% | Activity [5]: 7.23% | viability at 50 µM [6]: 79.7% | IC50 (NB-4 [7]): 19.6 µM | Activity [8]: 1.32% | Activity [9]: 85.5% | Activity [10]: 7.04% | viability at 12.5 µM [11]: 86.4% | Activity [12]: 1.59% | viability at 12.5 µM [13]: 92.2% | Activity (NB-4 [14]): Active | inhibition in vivo at 15 mg/kg/day (NB-4 [15]): 76% | Activity [16]: 8.18% | Activity [17]: 4.39% | Activity [18]: 6.44% | Activity [19]: 0.584% | Activity [20]: 46.8% | viability at 100 µM [21]: 72.2% | Activity [23]: 1.77% | viability at 25 µM [24]: 93%
